697 NFkB inh – lowers PMA/ionomycin-induced NF-kB signal in 697 B cells; 697 B-cell NF-kB luciferase reporter, 16 h; inhibition, % at 4 µM; actives 0.33% (n = 330,000); in the data active means inhibition above about 35%
CHOP inhibitor – blocks CHOP induction under ER stress; CHO-K1 CHOP-promoter luciferase, tunicamycin-induced, 15-18 h; actives 3.8% (n = 220,000); AID 2732; inhibition, % at 10 µM;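 active means compounds that reduced the stress-induced luciferase reporter signal by more than about 70% of percent inhibition, limit read from the data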;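 further: 0% = tunicamycin plus vehicle and 100% = wells without tunicamycin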
Jurkat NFkB inh – lowers PMA/ionomycin-induced NF-kB signal in Jurkat cells; PMA/ionomycin-induced NF-kB luciferase reporter, luminescence; inhibition, % at 4 µM; actives 0.53% (n = 330,000); AID 435003; in the data active means inhibition above about 50%
UPR CHOP act – activators of apoptotic arm of unfolded protein response (CHOP); actives 0.34% (n = 330,000); CHO-CHOP luciferase reporter, UPR activation, luminescence; percent of tunicamycin response over DMSO baseline; activation, % at 10 µM;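 active means at 10 µM dose, activation of 40% or more, normalized to positive control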;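 further: 100% = tunicamycin at 10 µg/mL and 0% = DMSO alone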
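Material: CHO-CHOP cells, stable luciferase reporter of PERK-eIF2a-CHOP signalling; quantity: 500 reporter cells seeded per well; buffer or medium: F12 medium containing 10% fetal bovine serum; compound: one dose, 10 µM in 0.5% DMSO; incubation: 6 h compound treatment, 37 °C; measured by: Steady-Glo luciferase luminescence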
XBP1 UPR activ – activators of adaptive arm of unfolded protein response (XBP1). CHO-XBP1 luciferase reporter, IRE1-XBP1 UPR activation, luminescence; percent of tunicamycin response, DMSO as zero. activation, % at 20 µM. actives 0.33% (n = 330,000). AID 463104;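 active means versus positive control, 20 µM dose yields 30% or more activation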;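 further: 100% = tunicamycin at 10 µg/mL and 0% = DMSO only wells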
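incubation = overnight seeding at 37 °C, 6 h compound treatment at 37 °C | assay system = CHO-XBP1 cells stably carrying IRE1-XBP1-driven luciferase reporter | input = 1000 cells per well | detection = luciferase luminescence | dosing = single point, 20 µM final compound, 1% DMSO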
* = called active by the depositor; . = no result shown. The entries come from a sample that favours hits as a whole.

SMILES	697 NFkB inh	CHOP inhibitor	Jurkat NFkB inh	UPR CHOP act	XBP1 UPR activ
Cc1cc(Cl)c(S(=O)(=O)NC2CCCC2)cc1OCC(=O)NC1CCCCC1	-28.0	70.5*	33.7	-0.7	-2.0
Cc1cccc(C(=O)NCCNc2nc3cc(C)c(C)cc3cc2C)c1	-21.6	76.0*	4.1	-0.8	0.7
Cc1cc(=O)n2nc(-c3ccc(C(F)(F)F)cc3)sc2n1	-44.2	75.4*	-73.1	1.4	-1.4
CCc1nnc(NS(=O)(=O)c2ccc(NCc3cc(Cl)ccc3O)cc2)s1	3.7	.	15.0	1.0	-1.7
Cc1c(Cl)c([N+](=O)[O-])nn1Cc1ccc(C(=O)N/N=C\c2ccccn2)o1	.	73.5*	.	.	.
CCOC(=O)c1ccc(NC(=S)Nc2cccc(C)n2)cc1	6.3	73.7*	-2.3	2.2	2.6
COc1ccccc1C(=O)NCCC(=O)NCC1CCCO1 (stereo not given)	-4.5	.	2.5	2.2	-0.1
COc1cc(/C=N\NC(=O)c2ccc(Cn3nc([N+](=O)[O-])c(Cl)c3C)o2)ccc1O	10.3	-18.0	-3.8	1.3	-0.9
O=C(Cc1cccc2ccccc12)N/N=C/c1ccncc1	18.2	15.2	-10.8	1.1	-2.7
CCOc1cc(/C=C2\SC(=O)N(CC(=O)Nc3ccccc3F)C2=O)cc([N+](=O)[O-])c1O	16.9	92.5*	5.5	1.9	-2.0
N=c1n(N)c2ccccc2n1CC(=O)c1ccc(Br)cc1	-157.7	.	-96.7	2.3	-1.3
Cc1cc(-c2csc(N)n2)c(C)n1CCc1ccccc1	11.4	80.8*	-12.4	-5.8	-2.4
Cc1cc(Cl)ccc1OCCCC(=O)N/N=C/c1cccc([N+](=O)[O-])c1	-21.0	88.0*	3.5	0.7	-2.4
CCc1ccc(NC(=S)NNC(=O)c2ccccc2OC(F)F)cc1	-15.3	-26.1	23.0	-1.1	2.1
CC(=O)c1cccc(CN(C)CC2CCCN(CCc3ccccc3C)C2)c1 (stereo not given)	-11.8	.	-16.5	-3.2	-3.1
CCc1ccc2[nH]c(=O)c(CN(Cc3ccc4c(c3)OCO4)Cc3nnnn3C3CCCC3)cc2c1	0.1	82.0*	-1.0	0.5	9.6
CCN1CCN(Cc2ccc(NC(=O)c3cc(NC(=O)c4cc(-c5ccc(OC)cc5)n[nH]4)cc(OC)c3)cc2C(F)(F)F)CC1	-0.8	87.2*	-42.3	-0.4	4.4
Cc1ccc(NC(=O)c2cc(N3C(=O)CCC3=O)ccc2N2CCOCC2)cc1	-4.1	-21.0	10.1	0.7	-2.0
COc1ccc(-n2sc3c(c2=S)-c2cc(OC)ccc2NC3(C)C)cc1	-34.6	91.1*	-14.7	-0.4	1.3
CCOc1ccc(N(CC(=O)Nc2ccc(C)cc2)S(=O)(=O)c2c(C)noc2C)cc1	12.3	23.6	15.5	0.8	-4.0
CCOC(=O)N1CCN(S(=O)(=O)c2cc(OCC(=O)NC3CCCCC3)c(C)cc2Cl)CC1	-8.2	74.8*	7.1	2.4	2.3
c1ccc(-c2noc(CSc3nnc(Cc4cccs4)n3-c3ccccc3)n2)cc1	-1.7	13.6	8.3	0.8	-0.4
CC(C)(C)c1ccc(OCCCNCc2ccccc2)cc1	1.5	94.7*	2.9	-0.7	-0.8
CCCCNC(=S)NNC(=O)c1c(C)nc2ccccn12	7.9	-21.8	-0.5	0.1	-2.4
Cc1ccc(S(=O)(=O)N2CCCC(C(=O)NCc3cccnc3)C2)cc1Cl (stereo not given)	16.5	87.6*	1.4	-0.2	-1.2
O=S(Cc1ccc(Br)cc1)Cc1nnc(SCc2c(F)cccc2Cl)n1-c1ccccc1 (stereo not given)	-33.5	74.3*	29.5	4.2	-2.5
COc1ccc(C(=O)/C=C/C(=O)N(CC(=O)NC2CCCCC2)CC2CCCO2)c(O)c1 (stereo not given)	-0.5	107.9*	13.3	4.0	-14.4
COc1ccc(Cl)cc1NC(=O)CN1C(=O)CC(C)S(=O)(=O)c2ccccc21 (stereo not given)	10.8	25.9	-5.0	0.0	4.8
O=C(C#Cc1ccccc1)c1ccc([N+](=O)[O-])cc1	-32.8	110.8*	-21.5	30.5	-1.8

Bioassay records: PubChem BioAssay, several laboratories
